Peptide text beside a SMILES is read from it.

Assay [1] is described as follows: Inhibition of Plasmodium falciparum falcipain-2 after 12 hrs by fluorescence spectroscopy-based on-bead assay. Also noted: concentration or dose not given beside the values. Particulars: concentration not given here. A digest of the protocol: (§1)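 Library members on resin (PEGA, theoretical loading 0.40 mmol/g; added as DMSO suspension, 0.64 mM final inhibitor) preincubated with enzyme 12 h, then Cbz-Phe-Arg-AMC 40 μM added; AMC release followed by fluorescence (ex 380/em 460 nm). Kinetics compared with inhibitor-free amino-PEGA resin.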

Assay [2] deals with Rhodesain (Trypanosoma brucei rhodesiense) (UniProt Q95PM0). In words: Inhibition of Trypanosoma brucei rhodesiense rhodesain after 12 hrs by fluorescence spectroscopy-based on-bead assay. Set-up: concentration or dose not given beside the values. Particulars: concentration not given here. Put shortly:
as §1

Chain of Rhodesain (Trypanosoma brucei rhodesiense) (Q95PM0 1-450): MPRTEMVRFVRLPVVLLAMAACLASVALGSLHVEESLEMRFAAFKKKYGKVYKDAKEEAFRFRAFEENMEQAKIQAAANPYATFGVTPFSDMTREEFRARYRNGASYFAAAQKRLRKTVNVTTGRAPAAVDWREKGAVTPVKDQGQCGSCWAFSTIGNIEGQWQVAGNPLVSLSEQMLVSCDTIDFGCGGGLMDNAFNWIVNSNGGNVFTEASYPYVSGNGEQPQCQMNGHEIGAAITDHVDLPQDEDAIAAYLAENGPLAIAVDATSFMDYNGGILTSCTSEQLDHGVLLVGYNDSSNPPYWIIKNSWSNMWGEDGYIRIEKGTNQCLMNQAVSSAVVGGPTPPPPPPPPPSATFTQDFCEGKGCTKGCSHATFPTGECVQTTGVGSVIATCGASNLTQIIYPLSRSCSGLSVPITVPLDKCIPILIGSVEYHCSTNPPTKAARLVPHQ

For the compound `CC(C)[C@H](NC(=O)[C@H](C)NC(=O)[C@H](Cc1ccccc1)NC(=O)[C@H](C)NC(=O)/C=C/C(=O)N[C@@H](C)C(=O)NCC(=O)N[C@@H](Cc1ccccc1)C(=O)O)C(N)=O` (HELM PEPTIDE1{[C[C@H](NC(=O)/C=C/C(=O)[*:2])C(=O)NCC(=O)N[C@@H](Cc1ccccc1)C(=O)O].A.F.A.V.[am]}$$$$V2.0), the figures for the inhibition in assay [1] and in assay [2] were 51% and 18%, respectively.
For `CC(C)C[C@H](NC(=O)[C@H](Cc1ccccc1)NC(=O)[C@H](C)NC(=O)/C=C/C(=O)N[C@@H](C)C(=O)NCC(=O)N[C@@H](Cc1ccccc1)C(=O)O)C(=O)N[C@H](C(N)=O)C(C)C` (HELM PEPTIDE1{[C[C@H](NC(=O)/C=C/C(=O)[*:2])C(=O)NCC(=O)N[C@@H](Cc1ccccc1)C(=O)O].A.F.L.V.[am]}$$$$V2.0), in that order: 57% and 66%.
For `CC(C)[C@H](NC(=O)[C@@H](NC(=O)[C@H](Cc1ccccc1)NC(=O)[C@H](C)NC(=O)/C=C/C(=O)N[C@@H](C)C(=O)NCC(=O)N[C@@H](Cc1ccccc1)C(=O)O)C(C)C)C(N)=O` (HELM PEPTIDE1{[C[C@H](NC(=O)/C=C/C(=O)[*:2])C(=O)NCC(=O)N[C@@H](Cc1ccccc1)C(=O)O].A.F.V.V.[am]}$$$$V2.0), in that order: 35% and 55%.
The corresponding values for `CC[C@H](C)[C@H](NC(=O)[C@H](C)NC(=O)/C=C/C(=O)N[C@@H](C)C(=O)NCC(=O)N[C@@H](Cc1ccccc1)C(=O)O)C(=O)N[C@@H](C)C(=O)N[C@H](C(N)=O)C(C)C` (HELM PEPTIDE1{[C[C@H](NC(=O)/C=C/C(=O)[*:2])C(=O)NCC(=O)N[C@@H](Cc1ccccc1)C(=O)O].A.I.A.V.[am]}$$$$V2.0) are 37% and 9%.
For the compound `CC[C@H](C)[C@H](NC(=O)[C@H](C)NC(=O)/C=C/C(=O)N[C@@H](C)C(=O)NCC(=O)N[C@@H](Cc1ccccc1)C(=O)O)C(=O)N[C@@H](CC(C)C)C(=O)N[C@H](C(N)=O)C(C)C` (HELM PEPTIDE1{[C[C@H](NC(=O)/C=C/C(=O)[*:2])C(=O)NCC(=O)N[C@@H](Cc1ccccc1)C(=O)O].A.I.L.V.[am]}$$$$V2.0), the inhibition in assay [1] is 54%; in assay [2], 49%.
For `CC[C@H](C)[C@H](NC(=O)[C@H](C)NC(=O)/C=C/C(=O)N[C@@H](C)C(=O)NCC(=O)N[C@@H](Cc1ccccc1)C(=O)O)C(=O)N[C@H](C(=O)N[C@H](C(N)=O)C(C)C)C(C)C` (HELM PEPTIDE1{[C[C@H](NC(=O)/C=C/C(=O)[*:2])C(=O)NCC(=O)N[C@@H](Cc1ccccc1)C(=O)O].A.I.V.V.[am]}$$$$V2.0), in that order: 30% and 34%.
The corresponding values for `CC(C)C[C@H](NC(=O)[C@H](C)NC(=O)/C=C/C(=O)N[C@@H](C)C(=O)NCC(=O)N[C@@H](Cc1ccccc1)C(=O)O)C(=O)N[C@@H](C)C(=O)N[C@H](C(N)=O)C(C)C` (HELM PEPTIDE1{[C[C@H](NC(=O)/C=C/C(=O)[*:2])C(=O)NCC(=O)N[C@@H](Cc1ccccc1)C(=O)O].A.L.A.V.[am]}$$$$V2.0) are 62% and 31%.
For `CC(C)C[C@H](NC(=O)[C@H](C)NC(=O)/C=C/C(=O)N[C@@H](C)C(=O)NCC(=O)N[C@@H](Cc1ccccc1)C(=O)O)C(=O)N[C@H](C(=O)N[C@H](C(N)=O)C(C)C)C(C)C` (HELM PEPTIDE1{[C[C@H](NC(=O)/C=C/C(=O)[*:2])C(=O)NCC(=O)N[C@@H](Cc1ccccc1)C(=O)O].A.L.V.V.[am]}$$$$V2.0), in that order: 40% and 59%.
For the compound `CC(C)[C@H](NC(=O)[C@H](C)NC(=O)[C@@H](NC(=O)[C@H](C)NC(=O)/C=C/C(=O)N[C@@H](C)C(=O)NCC(=O)N[C@@H](Cc1ccccc1)C(=O)O)C1CCCCC1)C(N)=O` (HELM PEPTIDE1{[C[C@H](NC(=O)/C=C/C(=O)[*:2])C(=O)NCC(=O)N[C@@H](Cc1ccccc1)C(=O)O].A.[O=C([C@@H](N[*:1])C1CCCCC1)[*:2]].A.V.[am]}$$$$V2.0), the inhibition was determined as 38% in assay [1] and 26% in assay [2].
As to `CC(C)C[C@H](NC(=O)[C@@H](NC(=O)[C@H](C)NC(=O)/C=C/C(=O)N[C@@H](C)C(=O)NCC(=O)N[C@@H](Cc1ccccc1)C(=O)O)C1CCCCC1)C(=O)N[C@H](C(N)=O)C(C)C` (HELM PEPTIDE1{[C[C@H](NC(=O)/C=C/C(=O)[*:2])C(=O)NCC(=O)N[C@@H](Cc1ccccc1)C(=O)O].A.[O=C([C@@H](N[*:1])C1CCCCC1)[*:2]].L.V.[am]}$$$$V2.0), the inhibition in assay [1] turned out to be 43%; in assay [2] it was 59%.
For `CC(C)[C@H](NC(=O)[C@@H](NC(=O)[C@@H](NC(=O)[C@H](C)NC(=O)/C=C/C(=O)N[C@@H](C)C(=O)NCC(=O)N[C@@H](Cc1ccccc1)C(=O)O)C1CCCCC1)C(C)C)C(N)=O` (HELM PEPTIDE1{[C[C@H](NC(=O)/C=C/C(=O)[*:2])C(=O)NCC(=O)N[C@@H](Cc1ccccc1)C(=O)O].A.[O=C([C@@H](N[*:1])C1CCCCC1)[*:2]].V.V.[am]}$$$$V2.0), in that order: 57% and 34%.
The corresponding values for `CC(C)[C@H](NC(=O)[C@H](C)NC(=O)[C@@H](NC(=O)[C@H](C)NC(=O)/C=C/C(=O)N[C@@H](C)C(=O)NCC(=O)N[C@@H](Cc1ccccc1)C(=O)O)c1ccccc1)C(N)=O` (HELM PEPTIDE1{[C[C@H](NC(=O)/C=C/C(=O)[*:2])C(=O)NCC(=O)N[C@@H](Cc1ccccc1)C(=O)O].A.[Phg].A.V.[am]}$$$$V2.0) are 57% and 25%.
The corresponding values for `CC(C)C[C@H](NC(=O)[C@@H](NC(=O)[C@H](C)NC(=O)/C=C/C(=O)N[C@@H](C)C(=O)NCC(=O)N[C@@H](Cc1ccccc1)C(=O)O)c1ccccc1)C(=O)N[C@H](C(N)=O)C(C)C` (HELM PEPTIDE1{[C[C@H](NC(=O)/C=C/C(=O)[*:2])C(=O)NCC(=O)N[C@@H](Cc1ccccc1)C(=O)O].A.[Phg].L.V.[am]}$$$$V2.0) are 55% and 72%.
As to `CC(C)[C@H](NC(=O)[C@@H](NC(=O)[C@@H](NC(=O)[C@H](C)NC(=O)/C=C/C(=O)N[C@@H](C)C(=O)NCC(=O)N[C@@H](Cc1ccccc1)C(=O)O)c1ccccc1)C(C)C)C(N)=O` (HELM PEPTIDE1{[C[C@H](NC(=O)/C=C/C(=O)[*:2])C(=O)NCC(=O)N[C@@H](Cc1ccccc1)C(=O)O].A.[Phg].V.V.[am]}$$$$V2.0), the values for the inhibition in assay [1] and in assay [2] were 38% and 50%, respectively.
Regarding `CC(C)[C@H](NC(=O)[C@H](C)NC(=O)[C@H](Cc1ccccc1)NC(=O)[C@H](Cc1ccccc1)NC(=O)/C=C/C(=O)N[C@@H](C)C(=O)NCC(=O)N[C@@H](Cc1ccccc1)C(=O)O)C(N)=O` (HELM PEPTIDE1{[C[C@H](NC(=O)/C=C/C(=O)[*:2])C(=O)NCC(=O)N[C@@H](Cc1ccccc1)C(=O)O].F.F.A.V.[am]}$$$$V2.0), the values for the inhibition in assay [1] and in assay [2] were 30% and 37%, respectively.
For `CC(C)C[C@H](NC(=O)[C@H](Cc1ccccc1)NC(=O)[C@H](Cc1ccccc1)NC(=O)/C=C/C(=O)N[C@@H](C)C(=O)NCC(=O)N[C@@H](Cc1ccccc1)C(=O)O)C(=O)N[C@H](C(N)=O)C(C)C` (HELM PEPTIDE1{[C[C@H](NC(=O)/C=C/C(=O)[*:2])C(=O)NCC(=O)N[C@@H](Cc1ccccc1)C(=O)O].F.F.L.V.[am]}$$$$V2.0), in that order: 47% and 54%.

The values are drawn from ChEMBL document CHEMBL1155459, “On-bead screening of a combinatorial fumaric acid derived peptide library yields antiplasmodial cysteine protease inhibitors with unusual peptide sequences” (J Med Chem, 2009).
